Assay results reported in publication PMC7394305 (Journal for Immunotherapy of Cancer, 2020).
Like-named read-outs stand apart in the source and are kept apart here.

Legend:
OT-1 CD8+ T cells [1] = test: Ex vivo CD103+ DC isolation and OT-I T cell co-culture; type: in vivo, mouse; conditions: CD103+ DC from TdLN of MC38-OVA mice
MC38 tumors [2] = test: Gene expression analysis of MC38 tumors; type: in vivo, mouse; conditions: 14 days treatment
Procedure, shortened: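 Mice bearing sc MC38 tumors were treated with test compound for 14 days. Tumor gene expression was profiled with the NanoString Mouse PanCancer Immune Profiling Panel.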

MCA205 tumors = MCA205 tumors in immunodeficient NSG mice; type: in vivo, mouse; conditions: AZD4635 and anti-PD-L1 (D265A)
Procedure, shortened: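 NSG mice got MCA205 cells sc (1×10^6 in PBS, right flank), with randomisation at 50–90 mm3. Treatment was oral test compound nanosuspension plus anti-PD-L1 (mIgG1 D265A, ip 10 mg/kg twice weekly). Tumor volume was measured twice weekly.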

CD8+ T cells = test: T cell IFNγ secretion assay; type: cell-based, mouse; conditions: for EC50: Mus musculus, T-cell
MC38 tumors [3] = test: Tumor immunophenotyping flow cytometry of MC38 tumors; type: in vivo, mouse
MC38-OVA tumors [4] = test: Ex vivo stimulation cytokine flow cytometry of MC38-OVA tumors; type: in vivo, mouse; conditions: for IFN-γ, TNF-α, IL-2, granzyme B and CD107a on CD8+ T cells: PMA/ionomycin ex vivo stimulation
Procedure, shortened: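 Dissociated MC38-OVA tumor cells were plated at 2–4e5 live cells/well in complete T cell medium. […] CD8+ T and NK cell cytokines and CD107a were then read by flow cytometry.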

CD103+ DC [5] = test: Pinocytosis assay; type: cell-based, mouse
Procedure, shortened: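 1e6 iDCs were incubated with Alexa 488–ovalbumin (50 µg/mL final) in complete T cell medium for 30 min at 37°C, with 4°C as negative control. Cells were washed twice in ice-cold DPBS, kept chilled and analysed by flow cytometry.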

monocyte-derived DCs = test: Antigen-specific priming of HLA-A*0201 Melan-A CD8+ T cells; type: cell-based, human
CD103+ DC [6] = test: CD103+ DC mouse bone marrow differentiation cultures; type: cell-based
tumor draining LN cells = test: ELISpot assay of tumor draining lymph node cells; type: in vivo, mouse; conditions: combination with anti-PD-L1; MC38-OVA tumor-bearing mice
OT-1 CD8+ T cells [7] = test: CD103+ DC co-culture with OT-1 CD8+ T cells; type: cell-based, mouse
CD103+ DC [8] = test: Analysis of antigen presentation; type: cell-based, mouse
MC38-OVA tumors [9] = test: MC38-OVA syngeneic tumor model; type: in vivo, mouse
Procedure, shortened: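 C57BL/6 mice bore sc MC38-OVA (5×10^5 cells in PBS) and were randomised at 80–100 mm3. Anti-CD8 or rat IgG2b isotype was injected every 3 days. Mice also got oral test compound 50 mg/kg twice daily plus anti-PD-L1 10 mg/kg ip twice weekly. Tumor volume was tracked twice weekly.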

F4/80+ macrophages = test: Mouse macrophage assay; type: cell-based; conditions: 10 µM NECA
[10] = AZD4635 + NECA, dead MC38-OVA tumor cells
[11] = whole ovalbumin protein, AZD4635+NECA
[12] = 5 μM NECA, dead MC38-OVA tumor cells
[13] = DC differentiated with 5 µM NECA, loaded with SIINFEKL peptide

Cc1cc(-c2nnc(N)nc2-c2ccc(F)cc2)cc(Cl)n1 [AZD4635]
proliferation of OT-1 CD8+ T cells (OT-1 CD8+ T cells [1]; anti-PD-L1+AZD4635 combination): 53% | proliferation of OT-1 CD8+ T cells (OT-1 CD8+ T cells [1]; single agent, vehicle 5.8%): 28% | expression of genes associated with immune activation relative to vehicle (MC38 tumors [2]): upregulated expression | antitumor activity in immunodeficient mice (MCA205 tumors): completely abrogated | EC50 (CD8+ T cells; read-out: EC50 restoration of IFN-γ secretion, 0.1 µM NECA): 53 nM | EC50 (CD8+ T cells; read-out: EC50 restoration of IFN-γ secretion, 1 µM NECA): 598 nM | restoration of IFN-γ secretion (CD8+ T cells; in presence of NECA): back to baseline levels | MHCII and CD86 expression on CD11c+ DCs and F4/80+ macrophages (MC38 tumors [3]; 14 days, single agent): increased expression | intratumoral frequencies of DCs and macrophages (MC38 tumors [3]; 14 days, single agent): did not increase | frequency of infiltrating CD8+ cytotoxic lymphocytes compared with vehicle (MC38 tumors [3]; in combination with anti-PD-L1): significantly increased | NK cell IFN-γ production (MC38-OVA tumors [4]; combination with anti-PD-L1): minimal increase | NK cell TNF-α production and CD107a expression (MC38-OVA tumors [4]; combination with anti-PD-L1): strong increase | IFN-γ, TNF-α, IL-2, granzyme B and CD107a on CD8+ T cells (MC38-OVA tumors [4]; combination with anti-PD-L1): most significantly increased | IFN-γ, TNF-α, IL-2, granzyme B and CD107a on CD8+ T cells (MC38-OVA tumors [4]; single agent): all enhanced | rescue of fluorescent OVA uptake (CD103+ DC [5]; AZD4635 3 µM with NECA): almost to levels in untreated control | Melan-A26-35 tetramer positive CD8+ T cells (monocyte-derived DCs; 5 µM NECA, AZD4635 3 µM where given, tabulated, 4 donors, no NECA 32%): 16% | differentiation into CD103+ DC (CD103+ DC [6]; 3 µM AZD4635 then NECA): able to differentiate into CD103^+ DC efficiently | IFN-γ response to OVA and p15E peptides (tumor draining LN cells): Strong activation of IFN-γ | restoration of CD107a and IFN-γ (OT-1 CD8+ T cells [7]; AZD4635 + NECA, SIINFEKL peptide): comparable to untreated cells | CD107a response relative to responses elicited by untreated cells (OT-1 CD8+ T cells [7]; [10]): 87% | IFN-γ response compared with untreated cells (OT-1 CD8+ T cells [7]; [10]): not statistically different | rescue of antigen presentation compared with NECA treatment (CD103+ DC [8]; SIINFEKL pulsed cultures, AZD4635 3 µM + NECA): twofold | antigen presentation level versus untreated CD103+ DCs (CD103+ DC [8]; [11]): restored to a level comparable to untreated | increase of antigen presentation compared with NECA (CD103+ DC [8]; [11]): nearly fivefold | tumor efficacy of combination (MC38-OVA tumors [9]; AZD4635 50 mg/kg twice daily with αPD-L1 10 mg/kg): appreciable beneficial combination effect | antitumor activity after depletion of CD8 T cells (MC38-OVA tumors [9]; AZD4635+PD-L1 treatments, antimouse CD8 antibody): completely abrogated

CCNC(=O)[C@H]1O[C@@H](n2cnc3c(N)ncnc32)[C@H](O)[C@@H]1O [NECA, 5′-(N-ethylcarboxamido) adenosine]
suppression of MHCII expression relative to DMSO-treated controls (F4/80+ macrophages): > 90% | suppression of IFN-γ secretion (CD8+ T cells; 1 µM NECA, CD3/CD28 beads): 80% | reduction of fluorescent OVA uptake (CD103+ DC [5]; NECA 5 µM): ~50% | Melan-A26-35 tetramer positive CD8+ T cells (monocyte-derived DCs): 2.5% | reduction of cross-priming function of DCs (monocyte-derived DCs; 5 µM NECA): greater than 90% | CD103+ cells (CD103+ DC [6]; 5 µM NECA, untreated 80%): 57% | reduction of CD107a response (OT-1 CD8+ T cells [7]; [12]): 75% | reduction of IFN-γ response (OT-1 CD8+ T cells [7]; [12]): 75% | reduction of CD107a expression by OT-1 CD8+ T cells (OT-1 CD8+ T cells [7]; [13]): 72% | reduction of IFN-γ secretion by OT-1 CD8+ T cells (OT-1 CD8+ T cells [7]; [13]): 60% | antigen presentation compared with untreated CD103+ DC (CD103+ DC [8]; SIINFEKL pulsed cultures, NECA 5 µM): less than a third | antigen presentation compared with untreated cells (CD103+ DC [8]; whole ovalbumin protein, NECA 5 µM): a log-fold reduced
